Data taken from ChEMBL document CHEMBL1142359 (J Med Chem, 2008).
Each block holds one compound with its values, some of them ahead of it.

What was measured:
[1] = biological target: T1, Sodium/glucose cotransporter 2 (Homo sapiens, UniProt P31639); assay: Inhibition of human SGLT2 expressed in CHO cells assessed as inhibition of [14C]AMG accumulation; format: cell-based
T1 sequence (P31639 whole entry): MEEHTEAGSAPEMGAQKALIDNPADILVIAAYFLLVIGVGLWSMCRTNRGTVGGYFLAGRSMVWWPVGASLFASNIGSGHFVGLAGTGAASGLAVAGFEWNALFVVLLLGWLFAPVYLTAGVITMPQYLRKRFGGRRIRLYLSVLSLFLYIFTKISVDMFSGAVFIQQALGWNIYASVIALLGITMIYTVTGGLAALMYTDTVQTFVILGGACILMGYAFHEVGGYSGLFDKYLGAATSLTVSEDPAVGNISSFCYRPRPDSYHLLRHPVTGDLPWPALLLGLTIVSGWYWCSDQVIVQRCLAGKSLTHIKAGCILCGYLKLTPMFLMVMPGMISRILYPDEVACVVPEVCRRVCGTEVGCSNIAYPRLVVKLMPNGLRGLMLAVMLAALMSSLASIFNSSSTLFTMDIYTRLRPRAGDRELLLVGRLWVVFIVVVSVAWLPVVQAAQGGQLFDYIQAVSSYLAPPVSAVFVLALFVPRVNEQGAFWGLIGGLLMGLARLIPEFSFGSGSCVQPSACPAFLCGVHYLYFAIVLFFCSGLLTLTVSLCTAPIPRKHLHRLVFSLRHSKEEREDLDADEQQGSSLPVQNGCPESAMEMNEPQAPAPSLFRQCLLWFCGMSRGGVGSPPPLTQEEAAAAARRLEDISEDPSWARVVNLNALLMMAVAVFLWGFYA
How it was run: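 Radiolabeled α-methyl-D-glucopyranoside accumulation in Chinese hamster ovary cells stably expressing human or rat SGLT2. EC50 is taken as inhibition of that uptake. The assay was run in protein-free buffer, and n is given per value.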

[2] = biological target: T2, Sodium/glucose cotransporter 2 (Rattus norvegicus, UniProt P53792); assay: Inhibition of rat SGLT2 expressed in CHO cells assessed as inhibition of [14C]AMG accumulation
T2 sequence (P53792 whole entry): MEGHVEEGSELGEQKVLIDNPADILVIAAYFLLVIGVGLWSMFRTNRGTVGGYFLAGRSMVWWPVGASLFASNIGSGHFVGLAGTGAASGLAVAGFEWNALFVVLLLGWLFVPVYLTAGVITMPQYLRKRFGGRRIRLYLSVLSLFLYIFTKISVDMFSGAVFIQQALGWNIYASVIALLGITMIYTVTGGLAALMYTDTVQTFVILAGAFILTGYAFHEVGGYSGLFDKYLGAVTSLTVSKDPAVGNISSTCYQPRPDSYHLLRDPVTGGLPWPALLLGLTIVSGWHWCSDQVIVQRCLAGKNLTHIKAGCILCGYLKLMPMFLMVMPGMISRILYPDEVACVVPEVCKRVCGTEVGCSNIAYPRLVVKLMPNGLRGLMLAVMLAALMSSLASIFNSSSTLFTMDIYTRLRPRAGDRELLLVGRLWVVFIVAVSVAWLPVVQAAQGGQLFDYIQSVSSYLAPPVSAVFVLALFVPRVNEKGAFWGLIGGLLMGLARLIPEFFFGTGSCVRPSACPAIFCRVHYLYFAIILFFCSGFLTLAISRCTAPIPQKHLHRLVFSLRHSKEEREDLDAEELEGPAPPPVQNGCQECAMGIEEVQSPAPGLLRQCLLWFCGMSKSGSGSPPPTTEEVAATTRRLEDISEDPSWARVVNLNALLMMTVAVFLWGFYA

[3] = Volume of distribution at steady state in rat; details: in vivo
[4] = Oral bioavailability in rat; details: in vivo
[5] = Clearance in rat at 1 mg/kg, po after 1.7 hrs; details: in vivo
[6] = Elimination half life in intra arterially dosed dog; details: in vivo
[7] = Elimination half life in intra arterially dosed monkey; details: rhesus monkey, in vivo
[8] = Fraction unbound in human serum at 10 uM
in vivo = details: rat, po, 1 mg/kg
[9] = biological target: T3, Solute carrier family 2, facilitated glucose transporter member 4 (Homo sapiens) (UniProt P14672); details: 20 uM
T3 sequence (whole entry): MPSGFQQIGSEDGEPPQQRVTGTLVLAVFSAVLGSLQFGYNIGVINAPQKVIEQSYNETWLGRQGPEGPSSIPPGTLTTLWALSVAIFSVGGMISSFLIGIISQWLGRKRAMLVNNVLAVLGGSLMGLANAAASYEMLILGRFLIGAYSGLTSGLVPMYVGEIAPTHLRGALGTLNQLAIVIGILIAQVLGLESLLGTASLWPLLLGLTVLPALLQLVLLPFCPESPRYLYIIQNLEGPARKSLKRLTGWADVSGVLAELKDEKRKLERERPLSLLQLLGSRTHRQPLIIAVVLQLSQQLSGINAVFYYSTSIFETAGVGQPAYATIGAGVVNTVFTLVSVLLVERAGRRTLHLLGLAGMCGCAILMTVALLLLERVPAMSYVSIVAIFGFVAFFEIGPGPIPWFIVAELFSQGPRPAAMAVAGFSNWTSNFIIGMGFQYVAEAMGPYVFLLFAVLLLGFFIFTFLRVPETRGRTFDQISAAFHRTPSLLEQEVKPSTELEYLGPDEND

[10] = Permeability across human Caco-2 cells
[11] = Elimination half life in intra arterially dosed rat; details: in vivo
[12] = biological target: T4, Solute carrier family 2, facilitated glucose transporter member 1 (Homo sapiens) (UniProt P11166); details: 20 uM
T4 sequence (whole entry): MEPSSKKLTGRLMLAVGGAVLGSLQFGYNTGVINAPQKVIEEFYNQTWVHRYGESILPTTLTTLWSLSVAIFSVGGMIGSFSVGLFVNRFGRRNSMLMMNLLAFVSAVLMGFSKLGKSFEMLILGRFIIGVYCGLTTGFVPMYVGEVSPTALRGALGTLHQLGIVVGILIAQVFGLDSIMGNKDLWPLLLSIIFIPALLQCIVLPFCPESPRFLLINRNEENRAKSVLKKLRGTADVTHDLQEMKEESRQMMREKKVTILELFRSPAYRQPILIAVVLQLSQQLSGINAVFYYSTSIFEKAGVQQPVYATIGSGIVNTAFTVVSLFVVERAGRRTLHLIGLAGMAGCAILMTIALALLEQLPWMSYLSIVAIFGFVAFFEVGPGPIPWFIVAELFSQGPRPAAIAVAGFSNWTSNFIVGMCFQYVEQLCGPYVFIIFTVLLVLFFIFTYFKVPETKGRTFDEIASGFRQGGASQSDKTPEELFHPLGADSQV

[13] = Fraction unbound in rat serum at 10 uM

EC50 [1]: 1300 nM
SMILES: CCNC(=O)c1c(O)c(Cc2ccc(OC)cc2)cc([C@@H]2O[C@H](CO)[C@@H](O)[C@H](O)[C@H]2O)c1O

EC50 [1]: 9.2 nM
SMILES: COc1ccc(Cc2ccccc2O[C@@H]2O[C@H](CO)[C@@H](O)[C@H](O)[C@H]2O)cc1 [SERGLIFLOZIN A]

EC50 [1]: 6.6 nM
SMILES: Cc1cc(O)c(C(=O)CCc2ccc3occc3c2)c(O[C@@H]2O[C@H](CO)[C@@H](O)[C@H](O)[C@H]2O)c1

EC50 [2]: 3 nM
Vd [3]: 1.6 L/kg
bioavailability [4]: 84%
CL/F at 1.7 h [5]: 4.8 mL/min/kg
half-life [6]: 7.4 h
half-life [7]: 3 h
fraction unbound at 10 µM [8]: 0.04
Cmax at 1.7 h (in vivo): 600 ng/mL
inhibition [9]: 8%
Papp [10]: > 15 ×10⁻⁶ cm/s
half-life [11]: 4.6 h
inhibition [12]: 8%
fraction unbound at 10 µM [13]: 0.03
SMILES: CCOc1ccc(Cc2cc([C@@H]3O[C@H](CO)[C@@H](O)[C@H](O)[C@H]3O)ccc2Cl)cc1 [DAPAGLIFLOZIN]
